Dynein cargo inh = inhibitors of GR-EGFP nuclear translocation, primary screen, dynein cargo transport inhibitor project, imaging, high-content, 3617.4 mouse cells. z-score, hits read low. AID 1381, 2008. test concentration mostly 20 µM; stimulated with dexamethasone, 1 µM; stronger effect = lower value. 220,000 compounds, 0.47% hits;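 active = plate z-score of nuclear minus cytoplasmic receptor signal below a set negative limit, without overly bright fluorescence or cell loss, cut at about -3.5 in these data, passing the limit was not always enough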;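 note: z-score of nuclear minus cytoplasmic ring GR-EGFP intensity difference per well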
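Buffer or medium – tet-free medium with charcoal-stripped serum · Signal – automated 10x imaging of fixed Hoechst-stained cells · Also added – dexamethasone agonist, 1.0 µM final, for 30 min · Incubation – induction 48 h, compound 1 h, agonist 30 min · Read-out – GR-EGFP nuclear translocation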
NOD2-RIPK2 inh = NOD2-RIPK2 binding disruptors in cells, primary screen, fluorescence, CHO cells, BLA complementation; 360,000 compounds, 0.38% hits; Receptor-interacting serine/threonine-protein kinase 2 (Homo sapiens), O43353; CCF4 ratio; inhibition, % at 4.98 µM; AID 624267, 2012; in the data active = inhibition above about 21%
Beta2AR agonist = beta2AR agonists driving receptor internalization, primary screen, cell-based, FAP fluorogen, flow cytometry; 340,000 compounds, 0.43% hits; Beta-2 adrenergic receptor (Homo sapiens), P07550; Am2.2-beta2AR cells; response, % (concentration not given with the values);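 active = response above a set limit, near 3 SD of response in nonfluorescent compounds, cut at about 42% in these data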
TLR4-MyD88 BLA = inhibitors of TLR4-MyD88 association in cells, primary screen, cell-based, HeLa CL3-4, BLA complementation, FRET ratio; HeLa CL3-4 TLR4/MyD88 BLA complementation; inhibition, % at 8.4 µM; 200,000 compounds, 0.18% hits; AID 861, 2007; in the data active = inhibition above about 25%
ABHD5-PLIN5 inh = ABHD5-PLIN5 interaction inhibitors, primary screen, cell lysate, split luciferase complementation, luminescence | Perilipin-5 (Homo sapiens) + 1-acylglycerol-3-phosphate O-acyltransferase ABHD5 (Homo … | Split G. princeps luciferase complementation, 4 h | inhibition, % at 4 µM | 360,000 compounds, 0.78% hits | AID 602281, 2012;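 active = inhibition above the mean inhibition across every tested compound plus 3 SD, cut at about 22% in these data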
TLR9-MyD88 inh = inhibitors of TLR9-MyD88 association in cells, primary screen, cell-based, CHO, BLA complementation, fluorescence; AID 504734, 2011; CCF4 FRET ratio; inhibition, % at 4.98 µM; Toll-like receptor 9 (Homo sapiens) + Myeloid differentiation primary response protein …; 340,000 compounds, 0.21% hits;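 active = inhibition above the mean over all tested compounds plus 3 SD, cut at about 21% in these data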
ABHD5-PLIN5 conf = ABHD5-PLIN5 interaction inhibitors, confirmation, biochemical, luminescence; AID 651612, 2012; inhibition, % at 4 µM; shares compounds with ABHD5-PLIN5 inh; 2,200 compounds, 67% hits; in the data active = inhibition above about 23%
HNF4 split-luc = HNF4 dimerization inhibitors, counter-screen for ABHD5-PLIN5 interaction inhibitor project, biochemical, split-luciferase complementation, luminescence. 2,200 compounds, 77% hits. AID 651674, 2012. inhibition, % at 4 µM. shares compounds with ABHD5-PLIN5 inh;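 active = mean inhibition across replicate wells exceeding the computed hit threshold, cut at about 13% in these data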;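 note: light from luciferase halves that rejoin when HNF4 fusion proteins dimerize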
Hits are given with their value. A selection: hits, their analogues and other compounds. The true share with any hit is near 1.6%.

What do the screens show for `CCCCNc1c(-c2cccc(-c3ccc(OC)cc3)c2)nc2cc(C)ccn12`?
NOD2-RIPK2 inh: inactive; Beta2AR agonist: inactive; ABHD5-PLIN5 inh: inactive; TLR9-MyD88 inh: inactive

What do the screens show for `COc1ccc(C(C(=O)Nc2ccc3c(c2)OCCO3)n2c(=O)c(-c3ccco3)nc3ccccc32)cc1` (configuration not stated)?
NOD2-RIPK2 inh: inactive; ABHD5-PLIN5 inh: 78; ABHD5-PLIN5 conf: 38; HNF4 split-luc: inactive

How did CC(C)NC(C(=O)Nc1cc(Cl)cc(Cl)c1)c1ccccc1 (configuration not stated) do in these assays?
Dynein cargo inh: inactive; NOD2-RIPK2 inh: inactive; Beta2AR agonist: inactive; TLR4-MyD88 BLA: inactive; ABHD5-PLIN5 inh: 54; TLR9-MyD88 inh: inactive; ABHD5-PLIN5 conf: inactive; HNF4 split-luc: inactive

What do the screens show for `COc1cc(C(=O)c2cc3c(cc2C)OCO3)cc(OC)c1OC`?
NOD2-RIPK2 inh: inactive; ABHD5-PLIN5 inh: inactive

What do the screens show for `CNC1=CC(=O)CC(c2ccccc2)C1` (configuration not stated)?
Dynein cargo inh: inactive; NOD2-RIPK2 inh: inactive; Beta2AR agonist: inactive; TLR4-MyD88 BLA: inactive; ABHD5-PLIN5 inh: inactive; TLR9-MyD88 inh: inactive

Results for COC(=O)[C@]12CCCCC=C1N(Cc1ccco1)C(=O)[C@H](CC(=O)N1CCC(c3ccccc3)CC1)C2 ?
NOD2-RIPK2 inh: inactive; ABHD5-PLIN5 inh: inactive

What do the screens show for `CC(C)CS(=O)(=O)C1=NSC2=NC(=O)/C(=C\c3ccc(OC(=O)c4ccco4)cc3)C(=N)N21`?
NOD2-RIPK2 inh: inactive; Beta2AR agonist: inactive; ABHD5-PLIN5 inh: inactive; TLR9-MyD88 inh: inactive

How did O=C(CCN1CCCC1Cc1ccccc1)c1ccc2c(c1)OCCO2 (configuration not stated) do in these assays?
Dynein cargo inh: inactive; NOD2-RIPK2 inh: inactive; Beta2AR agonist: inactive; TLR4-MyD88 BLA: inactive; ABHD5-PLIN5 inh: 28; TLR9-MyD88 inh: inactive; ABHD5-PLIN5 conf: 25; HNF4 split-luc: 87

Results for CC(C)(C)OC(=O)N1CCCC(C(=O)Nc2ccc(C(=O)NC3CC3)cc2)C1 (configuration not stated) ?
NOD2-RIPK2 inh: inactive; Beta2AR agonist: inactive; ABHD5-PLIN5 inh: 35; TLR9-MyD88 inh: inactive; ABHD5-PLIN5 conf: inactive; HNF4 split-luc: inactive

What do the screens show for `CCN(C[C@H]1N[C@@](Cc2ccccc2)(C(=O)OC)[C@H]2C(=O)N(C)C(=O)[C@@H]12)S(=O)(=O)c1ccc(-c2ccccc2)cc1`?
NOD2-RIPK2 inh: inactive; Beta2AR agonist: inactive; ABHD5-PLIN5 inh: inactive; TLR9-MyD88 inh: inactive

How did Cc1cccc(/C=C/C(=O)c2ccc(NC3=NCCCS3)cc2)c1 do in these assays?
Dynein cargo inh: inactive; NOD2-RIPK2 inh: inactive; Beta2AR agonist: inactive; TLR4-MyD88 BLA: inactive; ABHD5-PLIN5 inh: 52.3; TLR9-MyD88 inh: inactive; ABHD5-PLIN5 conf: 78.6; HNF4 split-luc: 60.8

What do the screens show for `COC(=O)CC1SC(=O)NC1=O` (configuration not stated)?
Dynein cargo inh: inactive; NOD2-RIPK2 inh: inactive; Beta2AR agonist: inactive; TLR4-MyD88 BLA: inactive; ABHD5-PLIN5 inh: 39.2; TLR9-MyD88 inh: inactive; ABHD5-PLIN5 conf: inactive; HNF4 split-luc: inactive

What do the screens show for `O=C(Nc1ccc(F)cc1)C(c1ccncc1)N1CCN(c2cccc(C(F)(F)F)n2)CC1` (configuration not stated)?
NOD2-RIPK2 inh: inactive; ABHD5-PLIN5 inh: inactive
